Results on nine compounds are retold here after ChEMBL document CHEMBL1126896, “Preparation and anti-HIV activity of O-acylated heparin and dermatan sulfate derivatives with low anticoagulant effect” (J Med Chem, 1993).

In one experiment the test system is HuT78. The experiment in a line: Giant-cell formation between persistently HIV-1 infected HUT-78 cells and uninfected MOLT-4 cells. It counts as functional, cell-based. The gist of the method: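 MOLT-4 cells were co-cultured with an equal number of HUT-78 cells persistently infected with HIV-1 IIIB or HIV-2 ROD, with varying compound concentrations. Syncytia were counted by flow cytofluorography after 24 h. EC50 is the concentration giving 50% protection against giant-cell formation.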

Experiment [1] concerns MT4. Description: Effective concentration to achieve 50% protection of MT-4 cells against the cytopathic effect of HIV-1. The class given is functional, cell-based. In general terms: Cytopathic effects are the visible damage that an infection or toxin causes in cultured cells.
Experiment [2] concerns MT4. The experiment in a line: Selectivity index for CC50 (cytotoxic concentration based on reduction of viability of mock-infected MT-4 cells) to that of EC50 against HIV-2. It counts as functional. The gist of the method: (§1)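 MT-4 cells at 3 × 10^5 cells/mL were infected with HIV-1 IIIB or HIV-2 ROD at 100 CCID50/mL, or mock-infected, alongside serial compound dilutions. Viability was read by MTT after 5 days at 37 °C. CC50 comes from mock-infected cells and EC50 from protection against cytopathicity. Index = CC50/EC50.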

The subject of experiment [3] is MT4. Description: Effective concentration to achieve 50% protection of MT-4 cells against the cytopathic effect of HIV-2. It counts as functional, cell-based.
Experiment [4] concerns MT4. Description: Selectivity index for CC50 (cytotoxic concentration based on the reduction of the viability of mock-infected MT-4 cells) to that of EC50 against HIV-1. It counts as functional. The gist of the method:
as §1

Experiment [5] can be described thus: In vitro anticoagulant activity determined by clotting test of activated partial thromboplastin time (APTT) on a pool of human plasma. It counts as functional. The gist of the method:
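Activated partial thromboplastin time clotting test on pooled human plasma, run on an automatic coagulometer. Activities were calculated according to the European Pharmacopoeia.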

[6] abbreviates: Homo sapiens, HuT78, read-out: EC50.
[7] abbreviates: Homo sapiens, MT4, read-out: EC50.

In general, EC50 refers to the concentration that produces a half-maximal response. As to `O=C([O-])/C=C(\COC(=O)CCC(=O)[O-])OC1OC(COS(=O)(=O)[O-])C(OC2OC(C(=O)[O-])C(OC3OC(COS(=O)(=O)[O-])C(OC4OC(C(=O)[O-])C(OC5OC(COS(=O)(=O)[O-])C(O)C(OC(=O)CCC(=O)[O-])C5NS(=O)(=O)[O-])C(OC(=O)CCC(=O)[O-])C4OS(=O)(=O)[O-])C(OC(=O)CCC(=O)[O-])C3NS(=O)(=O)[O-])C(OC(=O)CCC(=O)[O-])C2OS(=O)(=O)[O-])C(OC(=O)CCC(=O)[O-])C1NS(=O)(=O)[O-].[Na+].[Na+].[Na+].[Na+].[Na+].[Na+].[Na+].[Na+].[Na+].[Na+].[Na+].[Na+].[Na+].[Na+].[Na+].[Na+].[Na+]` (centres undefined), the EC50 is > 100 µg/mL in the experiment with HuT78 (setting [6]), 0.2 µg/mL in the experiment on MT4 [1] (setting [7]) and 5 µg/mL with MT4 [3] (setting [7]). The Selectivity index in the experiment with MT4 [2] is given as >100; with MT4 [4], >2500. The APTT in experiment [5] was 3.1 IU mg-1.

For the compound `CCCC(=O)O[C@@H]1[C@@H](OC(C)=O)[C@H](O[C@H]2[C@@H](OS(=O)(=O)[O-])[C@@H](NS(=O)(=O)[O-])[C@@H](O[C@@H]3C(C(=O)[O-])O[C@@H](O[C@H]4[C@H](OC(=O)CCC)[C@@H](CO)O[C@@H]4COS(=O)(=O)[O-])[C@H](OS(=O)(=O)[O-])[C@H]3OC(=O)CCC)O[C@@H]2COS(=O)(=O)[O-])O[C@H](C(=O)[O-])[C@H]1O[C@H]1O[C@H](COS(=O)(=O)[O-])[C@@H](O[C@@H]2O[C@@H](C(=O)[O-])[C@@H](O)[C@H](OC(=O)CCC)[C@H]2OC(C)=O)[C@H](OC(=O)CCC)[C@H]1NC(C)=O.[Na+].[Na+].[Na+].[Na+].[Na+].[Na+].[Na+].[Na+].[Na+]` (some centres undefined), the figures for the concentration giving a half-maximal response (EC50) in the experiment on HuT78 (setting [6]), with MT4 [1] (setting [7]) and in the experiment on MT4 [3] (setting [7]) were 15.4 µg/mL, 0.53 µg/mL and 0.24 µg/mL, respectively. For the same compound, the Selectivity index worked out at 15.4 in the experiment on MT4 [2] and 89 in the experiment with MT4 [4]. In experiment [5], this compound displayed an APTT of 11 IU mg-1.

Take `CCCCOC(=O)/C=C(\COC(=O)CCC)OC1OC(COS(=O)(=O)[O-])C(OC2OC(C(=O)OCCCC)C(OC3OC(COS(=O)(=O)[O-])C(OC4OC(C(=O)OCCCC)C(OC5OC(COS(=O)(=O)[O-])C(O)C(OC(=O)CCC)C5NC(C)=O)C(OC(=O)CCC)C4OS(=O)(=O)[O-])C(OC(=O)CCC)C3NC(C)=O)C(OC(=O)CCC)C2OS(=O)(=O)[O-])C(OC(=O)CCC)C1NC(C)=O.[Na+].[Na+].[Na+].[Na+].[Na+]` (centres undefined): the concentration giving a half-maximal response (EC50) with HuT78 (setting [6]) was 15 µg/mL; with HuT78 (hut78) it was 15 µg/mL; in the experiment on MT4 [1] (setting [7]), 2.3 µg/mL; in the experiment with MT4 [3] (setting [7]), 2.6 µg/mL. Further, the Selectivity index is >192 with MT4 [2] and >217 in the experiment with MT4 [4]. This compound also gave an APTT in experiment [5] of 1.3 IU mg-1.

`CCCC(=O)OC/C(=C\C(=O)[O-])O[C@H]1O[C@H](COS(=O)(=O)[O-])[C@@H](O[C@@H]2O[C@@H](C(=O)[O-])[C@@H](O[C@H]3O[C@H](COS(=O)(=O)[O-])[C@@H](O[C@@H]4O[C@@H](C(=O)[O-])[C@@H](O[C@H]5O[C@H](CS(=O)(=O)[O-])[C@@H](O)[C@H](OC(=O)CCC)[C@H]5NS(=O)(=O)[O-])[C@H](OC(=O)CCC)[C@H]4OS(=O)(=O)[O-])[C@H](OC(=O)CCC)[C@H]3NS(=O)(=O)[O-])[C@H](OC(=O)CCC)[C@H]2OS(=O)(=O)[O-])[C@H](OC(=O)CCC)[C@H]1NS(=O)(=O)[O-].[Na+].[Na+].[Na+].[Na+].[Na+].[Na+].[Na+].[Na+].[Na+].[Na+].[Na+]` (stereo in doubt; 4k): the EC50 in the experiment on HuT78 (hut78) amounted to 2 µg/mL; in the experiment with MT4 [1] (mt4), 0.51 µg/mL; in the experiment with MT4 [3] (mt4) it was 0.26 µg/mL. The Selectivity index was >1923 in the experiment with MT4 [2] and >980 in the experiment with MT4 [4]. The APTT in experiment [5] was 29.3 IU mg-1.

For `CCCC(=O)OC/C(=C\C(=O)[O-])O[C@H]1O[C@H](COS(=O)(=O)[O-])[C@@H](O[C@@H]2O[C@@H](C(=O)[O-])[C@@H](O[C@H]3O[C@H](COS(=O)(=O)[O-])[C@@H](O[C@@H]4O[C@@H](C(=O)[O-])[C@@H](O[C@H]5O[C@H](CS(=O)(=O)[O-])[C@@H](O)[C@H](OC(=O)CCC)[C@H]5NS(=O)(=O)[O-])[C@H](OC(=O)CCC)[C@H]4OS(=O)(=O)[O-])[C@H](OC(=O)CCC)[C@H]3NS(=O)(=O)[O-])[C@H](OC(=O)CCC)[C@H]2OS(=O)(=O)[O-])[C@H](OC(=O)CCC)[C@H]1NS(=O)(=O)[O-].[Na+].[Na+].[Na+].[Na+].[Na+].[Na+].[Na+].[Na+].[Na+].[Na+].[Na+]` (stereo in doubt; 3e), the half-maximal effective concentration (EC50) in the experiment with HuT78 (hut78) was 1.5 µg/mL; with MT4 [1] (mt4), 0.26 µg/mL; with MT4 [3] (mt4), 0.28 µg/mL. In addition, the Selectivity index in the experiment on MT4 [2] came out at 1261; with MT4 [4] it was 1357. The APTT in experiment [5] was 11 IU mg-1.

For `CCCC(=O)OC/C(=C\C(=O)[O-])O[C@H]1O[C@H](COS(=O)(=O)[O-])[C@@H](O[C@@H]2O[C@@H](C(=O)[O-])[C@@H](O[C@H]3O[C@H](COS(=O)(=O)[O-])[C@@H](O[C@@H]4O[C@@H](C(=O)[O-])[C@@H](O[C@H]5O[C@H](CS(=O)(=O)[O-])[C@@H](O)[C@H](OC(=O)CCC)[C@H]5NS(=O)(=O)[O-])[C@H](OC(=O)CCC)[C@H]4OS(=O)(=O)[O-])[C@H](OC(=O)CCC)[C@H]3NS(=O)(=O)[O-])[C@H](OC(=O)CCC)[C@H]2OS(=O)(=O)[O-])[C@H](OC(=O)CCC)[C@H]1NS(=O)(=O)[O-].[Na+].[Na+].[Na+].[Na+].[Na+].[Na+].[Na+].[Na+].[Na+].[Na+].[Na+]` (stereo in doubt; 4h), the results for the half-maximal effective concentration (EC50) in the experiment with HuT78 (hut78), in the experiment with MT4 [1] (mt4) and in the experiment with MT4 [3] (mt4) were 7.5 µg/mL, 0.28 µg/mL and 0.23 µg/mL, respectively. For the same compound, the Selectivity index is recorded as >2174 in the experiment with MT4 [2] and >1786 with MT4 [4]. Also, the APTT in experiment [5] came out at 9.7 IU mg-1.

For `CCCC(=O)OC/C(=C\C(=O)[O-])O[C@H]1O[C@H](COS(=O)(=O)[O-])[C@@H](O[C@@H]2O[C@@H](C(=O)[O-])[C@@H](O[C@H]3O[C@H](COS(=O)(=O)[O-])[C@@H](O[C@@H]4O[C@@H](C(=O)[O-])[C@@H](O[C@H]5O[C@H](CS(=O)(=O)[O-])[C@@H](O)[C@H](OC(=O)CCC)[C@H]5NS(=O)(=O)[O-])[C@H](OC(=O)CCC)[C@H]4OS(=O)(=O)[O-])[C@H](OC(=O)CCC)[C@H]3NS(=O)(=O)[O-])[C@H](OC(=O)CCC)[C@H]2OS(=O)(=O)[O-])[C@H](OC(=O)CCC)[C@H]1NS(=O)(=O)[O-].[Na+].[Na+].[Na+].[Na+].[Na+].[Na+].[Na+].[Na+].[Na+].[Na+].[Na+]` (stereo in doubt; 4f), the EC50 in the experiment on HuT78 (hut78) came to 1.3 µg/mL; with MT4 [1] (mt4), 0.44 µg/mL; in the experiment with MT4 [3] (mt4), 0.3 µg/mL. For the same compound, the figures for the Selectivity index with MT4 [2] and in the experiment with MT4 [4] were >1667 and >1136, respectively. In addition, the APTT in experiment [5] is 6.1 IU mg-1.

As to `CCCC(=O)OC/C(=C\C(=O)[O-])O[C@H]1O[C@H](COS(=O)(=O)[O-])[C@@H](O[C@@H]2O[C@@H](C(=O)[O-])[C@@H](O[C@H]3O[C@H](COS(=O)(=O)[O-])[C@@H](O[C@@H]4O[C@@H](C(=O)[O-])[C@@H](O[C@H]5O[C@H](CS(=O)(=O)[O-])[C@@H](O)[C@H](OC(=O)CCC)[C@H]5NS(=O)(=O)[O-])[C@H](OC(=O)CCC)[C@H]4OS(=O)(=O)[O-])[C@H](OC(=O)CCC)[C@H]3NS(=O)(=O)[O-])[C@H](OC(=O)CCC)[C@H]2OS(=O)(=O)[O-])[C@H](OC(=O)CCC)[C@H]1NS(=O)(=O)[O-].[Na+].[Na+].[Na+].[Na+].[Na+].[Na+].[Na+].[Na+].[Na+].[Na+].[Na+]` (stereo in doubt; 4e), the half-maximal effective concentration (EC50) stood at 43.7 µg/mL with HuT78 (hut78), 0.95 µg/mL in the experiment on MT4 [1] (mt4) and 0.07 µg/mL with MT4 [3] (mt4). In addition, the Selectivity index in the experiment on MT4 [2] is on record as >7142; in the experiment with MT4 [4], >526. Further, the APTT in experiment [5] worked out at 4.5 IU mg-1.

Regarding `CCCC(=O)OC/C(=C\C(=O)[O-])O[C@H]1O[C@H](COS(=O)(=O)[O-])[C@@H](O[C@@H]2O[C@@H](C(=O)[O-])[C@@H](O[C@H]3O[C@H](COS(=O)(=O)[O-])[C@@H](O[C@@H]4O[C@@H](C(=O)[O-])[C@@H](O[C@H]5O[C@H](CS(=O)(=O)[O-])[C@@H](O)[C@H](OC(=O)CCC)[C@H]5NS(=O)(=O)[O-])[C@H](OC(=O)CCC)[C@H]4OS(=O)(=O)[O-])[C@H](OC(=O)CCC)[C@H]3NS(=O)(=O)[O-])[C@H](OC(=O)CCC)[C@H]2OS(=O)(=O)[O-])[C@H](OC(=O)CCC)[C@H]1NS(=O)(=O)[O-].[Na+].[Na+].[Na+].[Na+].[Na+].[Na+].[Na+].[Na+].[Na+].[Na+].[Na+]` (stereo in doubt; 3b), the EC50 was 0.32 µg/mL in the experiment with MT4 [1] (mt4) and 1.94 µg/mL in the experiment with MT4 [3] (mt4). The Selectivity index in the experiment with MT4 [2] was determined as 185; with MT4 [4], 1121. The APTT in experiment [5] was determined as 5 IU mg-1.
